INS promoter act – TRM-6 insulin promoter activation. TRM-6 cells, insulin promoter eGFP reporter, imaging; plate-scaled: unstimulated 0, stimulated control 100. activation, % at 2 µM. hit rate 0.81% among 130,000. AID 1296;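 active = activation at 2 µM above a set limit, confirmed on inspection of the cell images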;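 also: share of cells whose green reporter signal exceeds an intensity cutoff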
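Material: Human fetal islet-derived TRM-6 cells with tamoxifen-inducible insulin promoter–eGFP reporter | Medium: Low-glucose (5.5 mM) medium with tamoxifen | Probe or stimulus: Tamoxifen inducer, 0.75 µM, in seeding medium | Schedule: Tamoxifen pre-incubation 15 h overnight, then compound exposure 48 h at 37 °C | Detection: High-content imaging of fixed cells with Hoechst nuclear stain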
An asterisk follows results filed as active. Only a selection was taken, and hits are over-represented in it overall.

SMILES | INS promoter act
Cc1cccc(C(=O)NN2S(=O)(=O)c3ccccc3S2(=O)=O)c1 | 8.1
CCOC(=O)/C(C#N)=C\C=C1C=CN(C)C=C1 | 110.5*
O=C1CN(c2ccccc2F)C(=O)CN1c1ccccc1F | 411.8*
O=C(Nc1ccc(Cl)cn1)c1ccc(COCC(F)(F)C(F)F)o1 | 0.0
Cc1nnc(N2CCOCC2)c2nn(-c3cccc(Cl)c3)c(C)c12 | 233.3*
Cc1cccc(-n2c(CCc3ccccc3)nnc2SCC(=O)c2ccccc2)c1 | 213.3
CCCC1CCc2c(sc(N)c2C(N)=O)C1 (stereo not drawn) | 9.9
Fc1ccc(CSc2nncn2NCc2ccccc2)cc1 | 427.8*
COCCn1c(-c2ccc(OC)cc2)cnc1SCC(=O)Nc1cccc2ccccc12 | 2.3
O=C(CSc1nnc(C2CC2)n1-c1ccccc1)NCCc1ccccc1 | -7.2
Cn1c(SCc2cc([N+](=O)[O-])cc3c2OCOC3)nnc1-c1ccccn1 | 0.0
CC(=O)Nc1ccc(C(=O)Nc2ccc(S(=O)(=O)NCC3CCCO3)cc2)cc1 (stereo not drawn) | -6.1
COc1ccc(N(CC(=O)Nc2c(C)n(C)n(-c3ccccc3)c2=O)S(=O)(=O)c2ccccc2)cc1OC | 8.3
O=C1NC(=O)C(CC(=O)N(Cc2ccco2)C2(C(=O)NC3CCCC3)CCCCC2)N1 (stereo not drawn) | 0.0
Cc1cccc(NC(=O)Cn2cnc3c(oc4nc5c(cc43)COC(C)(C)C5)c2=O)c1 | 0.0
CCCC(=O)NC(c1ccco1)c1c(O)ccc2ccccc12 (stereo not drawn) | 133.3*
CC12CCC(C(=O)Nc3ccccc3N3CCOCC3)(CC1=O)C2(C)C (stereo not drawn) | 8.3
COc1ccc(NC(=O)CCN2C(=O)C3CC=C(Cl)CC3C2=O)cc1 (stereo not drawn) | 7.1
COc1cc(N2CCCC2)c(OC)cc1/C=C(/C#N)c1ccc(Br)cc1 | 86.7*
CCOc1cnn(Cc2ccccc2)c(=O)c1SCc1ccccc1 | -2.9
N#CC(c1nc2ccccc2nc1N1CCCC1)S(=O)(=O)c1cccs1 (stereo not drawn) | 5.7
C/C(CS(=O)(=O)c1ccccc1)=N\O | 229.4*
CC(=O)N(c1ccc(C(C)C)cc1)C1C=CS(=O)(=O)C1 (stereo not drawn) | 2.7
Cc1cc(C(=O)N[C@H](c2ccccc2)[C@@]2(C)C[C@@H]2[C@@H](C)C(=O)Nc2ccc3ccccc3c2)n(C)n1 | 9.5
CC(C)(C)NS(=O)(=O)c1cc(C(=O)Nc2sccc2C#N)ccc1Cl | 0.0
SMILES | INS promoter act
CCCSc1nnc(CSc2ncccn2)n1C | 0.0
CCn1c(Cc2ccccc2)nnc1SCC(=O)Nc1ccc(N2CCOCC2)c(Cl)c1 | 376.9
Cc1ccc(NC(=O)CCC(=O)OCC(F)(F)C(F)F)cc1 | 80.6*
CCN1C(c2ccccc2)=C(c2ccccc2)S/C1=C\C=C1/SC(=S)N(C)C1=O | 4.5
COc1cc(Br)c(CCNC(=O)c2ccco2)cc1OC | -5.9
O=C(NCCOc1ccccc1)c1n[nH]c(=O)c2ccccc12 | 0.0
Cc1cc(C)c2c(=O)[nH]c(SCC(=O)c3ccc(C(C)C)cc3)nc2n1 | 3.1
O=C(CCn1cnc2ccccc2c1=O)Nc1cccc(Cl)c1 | 9.1
COc1ccc(C(=O)/C=C/c2ccc(OC(=O)c3cc(OC)c(OC)c(OC)c3)cc2)cc1 | 7.9
Cc1ccnc2ccc(SC(F)(F)F)cc12 | 416.7*
O=C(Nc1ccc(Cl)cn1)c1ccc(-c2cc(Cl)ccc2Cl)o1 | 3.3
O=C(Nc1ccc2c(c1)CCC2)C1CCN(c2ncccn2)CC1 | -9.4
CCn1ncc(Br)c1C(=O)Nc1ccc(F)c([N+](=O)[O-])c1 | 238.5
CN(c1cccc(NC(=O)Cc2ccccc2)c1)S(C)(=O)=O | 0.0
COc1ccccc1C(=O)NC(=S)Nc1ccc(S(=O)(=O)N2CCN(C)CC2)cc1 | 7.7
O=S(=O)(N1CCOCC1)n1c(Cc2ccccc2)nc2ccccc21 | -70.4
Cc1cccc(NC(=O)CSc2nc3ccccc3o2)c1 | -3.6
S=C(NCc1ccncc1)NC1CCCCC1 | 5.9
CC(=O)N1CCN(C(=S)Nc2ccc(Oc3ccccc3)cc2)CC1 | 0.0
O=Cc1cccn1-c1ncc(Br)cn1 | -6.7
N/C(=N\OS(=O)(=O)c1ccc2ccccc2c1)c1ccccn1 | 8.3
CN(C)c1ccc(C(CC(=O)O)NC(=O)c2ccc(Cl)cc2)cc1 (stereo not drawn) | -9.1
CC1SC(c2cccc(Cl)c2)NC1=O (stereo not drawn) | 7.1
Cc1nc(SCC(=O)NC(C)(C)C)c2c(-c3cccs3)csc2n1 | 3.6
Cc1cc(-c2ccccc2)c2c(=O)[nH][nH]c2n1 | -6.5
SMILES | INS promoter act
O=C(Nc1cccc2ccccc12)N1CCOCC1 | 2.7
Brc1ccc(-c2csc(-c3ccncc3)n2)cc1 | -6.7
CC12COC3(C(=O)Nc4ccccc4F)CC1CCC32C (stereo not drawn) | 0.0
COc1ccc(/C=N\NC(=O)c2cccc(Br)c2)c(OC)c1 | -7.1
Clc1cccc(N2CCN(c3nnnn3-c3ccccc3)CC2)c1 | 7.1
COc1ccc(/C=N/NC(N)=S)cc1OC(=O)c1ccccc1 | 3.6
C=CCn1c(CNC(=O)c2ccco2)nnc1SCC(=O)N1c2ccccc2Sc2ccccc21 | 103.3*
CC1(C)SC(=S)N(/N=C/c2ccccc2)C1N(O)C(=O)Nc1ccc([N+](=O)[O-])cc1 (stereo not drawn) | 5.1
COC(=O)Nc1ccccc1C(=O)N1CCC(O)(c2ccc(Cl)cc2)CC1 | 0.0
N#Cc1c(NC(=O)c2cccnc2)sc2c1CCC2 | 6.5
Cc1ccccc1C(=O)NC(=S)Nc1ccccc1N1CCCC1 | -2.9
Cc1ccc(-c2cc(C(=O)NCC3CCCO3)no2)cc1 (stereo not drawn) | 8.6
CC(C)COc1cccc(C(=O)NC(=S)Nc2cccc(NC(=O)c3ccccc3Cl)c2)c1 | 0.0
O=C(O)c1ccccc1-c1nc(-c2ccccc2)c(-c2ccccc2)[nH]1 | 289.5*
COc1ccc(C(=O)/C=C/Nc2cccc(O)c2)cc1 | 80.0*
Cc1noc(NS(=O)(=O)c2ccc(NC(=O)CSc3n[nH]c(-c4ccccc4)n3)cc2)c1C | 154.5*
Cc1ccc(NC(=O)Cn2cnc3c(nnn3Cc3ccc(F)cc3)c2=O)cc1 | 5.3
Cc1cc(NC(=O)c2ccc(NC(=O)CC(C)C)cc2)no1 | 523.1*
CC(Sc1nnc(NC2CCCCC2)s1)C(=O)Nc1ccc2c(c1)C(=O)c1ccccc1C2=O (stereo not drawn) | -8.1
CCN(C(=N)N=C(N)N)c1ccccc1 | -7.7
COCCCNC(=S)NNC(=O)c1cccnc1 | -3.6
CCOC(=O)c1cc2sc(C)cc2n1CC(=O)NCc1ccc(F)cc1 | -81.8
CCc1cc2cc3c(cc2nc1SCC(=O)Nc1cc(OC)c(OC)cc1C(=O)O)OCO3 | -5.6
Clc1ccc(-c2nc(Cc3ccccc3)no2)cc1 | 83.9*

Screening results deposited in PubChem by Columbia University Molecular Screening Center.
